SIRT5 block: inhibitors of human sirtuin-5 desuccinylase. 1.1% of 330,000 active. Q9NXA8. Purified SirT5, succinyl-peptide AMC, trypsin-coupled fluorescence. inhibition, % at 15 µM; in the data active = inhibition above about 15%; inconclusive = no clear call, values can overlap the other calls
DENV2 CPE: protects cells from dengue virus 2 cytopathic effect; DENV2-infected cells, cytopathic effect rescue, plate reader; CPE inhibition, % at 9.99 µM; 1.7% of 350,000 active; in the data active = CPE inhibition above about 20%, passing the limit was not always enough; inconclusive = no clear call, values can overlap the other calls; tested in BHK-21 cells
E-sel inducer: induces E-selectin expression in human endothelial cells. P16581. HUVEC E-selectin immunofluorescence imaging; normalized: neutral wells 0, TNF-alpha wells 100. activation, % at 7.58 µM. 0.37% of 260,000 active. AID 686992;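 active = mean E-selectin-positive cell signal at least 10% of the positive control, reached in at least 60% of replicates, without over 20% cell loss; inconclusive = no rule given, readout overlaps actives, possibly toxicity-flagged; inactive = the rest, including those meeting only one limit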
Target sequence (P16581 whole entry, looked up): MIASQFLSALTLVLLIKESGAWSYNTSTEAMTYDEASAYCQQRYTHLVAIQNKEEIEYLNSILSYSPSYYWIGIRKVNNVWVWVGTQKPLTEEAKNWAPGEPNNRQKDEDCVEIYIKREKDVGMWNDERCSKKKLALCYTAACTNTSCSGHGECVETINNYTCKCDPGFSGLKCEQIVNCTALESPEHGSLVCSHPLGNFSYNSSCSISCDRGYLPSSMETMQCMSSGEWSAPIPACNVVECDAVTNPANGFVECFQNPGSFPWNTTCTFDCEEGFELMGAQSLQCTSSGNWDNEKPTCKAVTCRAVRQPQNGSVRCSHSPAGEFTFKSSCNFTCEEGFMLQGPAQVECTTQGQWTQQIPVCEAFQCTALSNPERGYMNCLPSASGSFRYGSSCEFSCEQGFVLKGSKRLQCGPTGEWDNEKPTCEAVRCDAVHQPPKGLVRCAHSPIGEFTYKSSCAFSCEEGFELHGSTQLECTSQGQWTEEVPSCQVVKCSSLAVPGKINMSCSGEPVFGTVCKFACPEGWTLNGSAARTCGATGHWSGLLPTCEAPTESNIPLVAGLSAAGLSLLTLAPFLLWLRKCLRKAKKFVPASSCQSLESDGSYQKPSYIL
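Test system – human umbilical vein endothelial cells (HUVEC), E-selectin induction · Input – 3,000 HUVEC seeded per well · Buffer or medium – EGM-2, gelatin · Compound dosing – single-point compound dose · Detection – immunofluorescence imaging · Measure – percent E-selectin-positive cells · Controls – TNF-alpha high, DMSO low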
A number is an active result; - = inactive; ? = inconclusive; . = not tested or not shown; ! = repeats disagree. In the library only some 2.9% were active in any assay of this set; here they are far more common.

SMILES	SIRT5 block	DENV2 CPE	E-sel inducer
O=C(O)CSc1c(O)c2ccccc2[nH]c1=O	-	-	.
Cc1ccnc(NC(=O)CCC(=O)N(Cc2ccco2)C(C(=O)NC(C)C)c2ccc(F)cc2)c1 (configuration not stated)	99.9	-	-
COC(=O)[C@@]1(Sc2ccc(C)cc2)CC(=O)N(c2ccccc2)[C@@H]1c1ccccc1	-	-	-
CCCNC(=O)N1CCC(Cc2ccccc2)CC1	-	-	-
CCOC(=O)C1CCN(C2=C(NS(=O)(=O)c3ccc(Br)cc3)C(=O)c3ccccc3C2=O)CC1	22.6	-	.
O=C(Nc1ccc2c(c1)OCO2)N[C@@H]1CC[C@H](CCNC(=O)C2CCC2)O[C@H]1CO	-	-	-
CC(=O)OCC(=O)[C@@]12OC(C)(C)O[C@@H]1CC1C3C[C@H](F)C4=CC(=O)C=CC4(C)[C@@]3(F)C(O)CC12C (some centres not stated)	-	-	-
CC1=NN(c2ccccc2)C(=O)C1C=Nc1ccccc1O (configuration not stated)	-	-	.
COc1ccc(C(=O)OCC(=O)Nc2nnc(-c3ccccc3)o2)cc1	-	-	-
CN(C)C(=O)c1cccc(-c2ccc3c(c2)[C@H]2[C@H](CCN2C(=O)Cc2ccccn2)[C@@H](CO)N3C)c1	.	-	-
C[C@H](CO)N1C[C@H](C)[C@H](CN(C)Cc2ccncc2)Oc2ncc(C#CCN(C)C)cc2C1=O	40.8!	-	-
COCCN1C(=O)CN(S(C)(=O)=O)CC1(C)C(=O)Nc1ccc2c(c1)OCCO2 (configuration not stated)	-	33	-
COC(=O)[C@]12CCCCC=C1N(Cc1ccc(Cl)cc1Cl)C(=O)[C@H](CC(=O)NCc1cccc(C(F)(F)F)c1)C2	20	-	-
O=C(C=Cc1ccc2c(c1)OCO2)OCC=Cc1ccc2c(c1)OCO2	-	-	-
COc1cc(C(=O)Nc2ccc(NC(=O)C3CCCCC3)nc2)cc(OC)c1OC	-	-	.
Cc1cc(C)n(-c2ccc(NC(=O)C3CCCCN3C(=O)c3occc3C)cc2)n1 (configuration not stated)	-	-	-
CCC/C(O)=C1\C(=O)CCCC1=NCCc1c(C)[nH]c2ccccc12	25	-	-
COc1ccc(C(=O)N/C(=C\c2ccccc2)C(=O)NCCCn2ccnc2)cc1	-	-	.
O=S(=O)(Oc1ccc(Cl)cc1)c1cccc2cccnc12	-	-	.
CCC/C=C/c1ccc(CN2C(CC(C)C)C(=O)N(Cc3cn(CCC4OCCCO4)nn3)CCS2(=O)=O)cc1 (configuration not stated)	-	-	-
CN1[C@@H]2Cn3c(ccc(C4=CCCC4)c3=O)[C@H]1[C@@H](C(=O)N1CCCCC1)[C@@H]2CO	-	110.3	-
Nc1ccccc1C(O)(Cc1ccccc1)c1ccccc1 (configuration not stated)	-	36	-
C[C@H](CO)N1C[C@H](C)[C@H](CN(C)CC2CC2)Oc2c(cccc2N(C)C)C1=O	-	43.8	-
COc1ccc(S(=O)(=O)Nc2ccc3c(c2)C(=O)N([C@H](C)CO)C[C@H](C)[C@H](CN(C)S(C)(=O)=O)OCCCC[C@@H](C)O3)cc1	-	20.3	-
CN(C)C(=O)c1cccc(-c2ccc([C@H]3[C@H](CO)N4C(=O)CN(C(=O)C5CCC5)C[C@@H]34)cc2)c1	-	-	-
SMILES	SIRT5 block	DENV2 CPE	E-sel inducer
CCCCOc1ccc(C(O)(CCN2CCOCC2)c2ccccc2)cc1 (configuration not stated)	-	-	-
COc1ccc(S(=O)(=O)Cc2ccc(C(=O)N3CCN(c4cccc(C)c4)C(C)C3)o2)cc1 (configuration not stated)	.	-	.
CCOC(=O)Cc1nc(-c2ccc(Cl)cc2)n[nH]1	-	-	-
COc1ccc(-c2oc(=O)c3cc(OC)c(OC)cc3c2C#CCCO)cc1	-	-	-
CCn1c(CSCc2ccccc2)n[nH]c1=S	37	-	.
COc1ccc(NC(=O)N2CC3(C2)CN(C(=O)CN2CCOCC2)[C@@H](CO)c2[nH]c4cc(OC)ccc4c23)cc1	-	-	-
O=S(=O)(c1ccc(F)cc1)N1CCCCN2[C@H](CO)[C@@H](c3ccc(C#CC4CCCC4)cc3)[C@@H]2C1	18	-	.
O=C(N/N=C/c1ccccn1)c1ccc(Cl)cc1	-	-	-
CN(CC(=O)Nc1cccc([N+](=O)[O-])c1)S(=O)(=O)c1ccccc1	.	-	-
Cc1ccc(S(=O)(=O)Nc2ccc3c(c2)CC(=O)N([C@H](C)CO)C[C@@H](C)[C@@H](CN(C)C(=O)Nc2cccc4ccccc24)O3)cc1	-	-	-
C[C@@H]1CN([C@@H](C)CO)C(=O)c2cc(C3=CCCCC3)cnc2O[C@@H]1CN(C)C(=O)Nc1cccc(F)c1	-	-	-
CC(=NNS(=O)(=O)c1cccc([N+](=O)[O-])c1)c1ccc(-n2ccnc2)cc1	-	-	-
O=C(Nc1nc2ccccc2s1)c1cc2c(s1)-c1ccccc1OC2	-	-	-
C/C=C/c1ccc([C@H]2[C@@H](CO)N[C@@H]2CNC(=O)C2CCC2)cc1	-	34	-
Cc1cc(C)cc(Nc2cc(C)nc3nc(C)nn23)c1	16	?	-
COc1ccc(S(=O)(=O)Nc2ccc3c(c2)C(=O)N([C@@H](C)CO)C[C@@H](C)[C@@H](CN(C)S(=O)(=O)c2ccc(C)cc2)OCCCC[C@H](C)O3)cc1	-	-	.
CC(C)N1C(=O)N(c2ccc(Cl)cc2)C(C)(O)CC1(C)C (configuration not stated)	-	-	-
NC1=NC(=O)/C(=C/c2ccsc2)S1	-	-	-
C[C@H](CO)N1C[C@H](C)[C@H](CN(C)C(=O)Nc2ccc(F)cc2)Oc2ccc(NC(=O)CCCCCC(=O)Nc3ccccc3N)cc2C1=O	.	-	-
N#C[C@H]1[C@@H](c2ccc(C3=CCCCC3)cc2)[C@@H](CO)N1S(=O)(=O)c1cccc(F)c1	-	91.6	-
CCC(=O)Nc1ccc2c(c1)C(=O)N(C)C[C@@H](OC)[C@H](C)CN(C(=O)c1cnccn1)[C@H](C)CO2	-	-	-
COC(=O)c1ccccc1NC(=S)NC(=O)COc1ccc(C(C)C)cc1	-	-	-
Cc1ccc(S(=O)(=O)C[C@@H]2OC[C@H](CO)N2S(=O)(=O)c2ccc(C)cc2)cc1	.	-	-
O=S(=O)(c1ccccc1)N1C[C@@H]2[C@H](c3ccccc31)[C@H](CO)N2Cc1ccccc1	-	-	-
C[C@@H]1CCCCO[C@@H](CN(C)Cc2ccccc2)[C@@H](C)CN([C@@H](C)CO)C(=O)c2cc(NC(=O)c3ccccc3)ccc2O1	.	-	.
SMILES	SIRT5 block	DENV2 CPE	E-sel inducer
Cc1cc(C)c2c(CN3CCOCC3)cc(=O)oc2c1	30	-	-
COc1ccc(C(=O)NCC(c2ccco2)N2CCOCC2)cc1 (configuration not stated)	.	-	-
N#C[C@@H]1[C@@H](c2ccc(C#Cc3ccccc3F)cc2)[C@H](CO)N1C(=O)C1CCCCC1	-	-	-
C[C@H](CO)N1C[C@H](C)[C@H](CN(C)C(=O)Cc2ccccn2)Oc2ncc(C#CC3CC3)cc2C1=O	-	24.7	-
CCC/C=C/c1ccc(CN2C(C)C(=O)N(Cc3cn(CCC4OCCCO4)nn3)CCS2(=O)=O)cc1 (configuration not stated)	22	-	-
Cc1c(/C=N/NC(=O)c2cccnc2)cc(C#N)n1C	-	-	-
Cc1nc(N)sc1C(=O)N/N=C/c1ccc([N+](=O)[O-])cc1	-	-	-
Fc1cccc(Nc2ncnc3sccc23)c1	-	-	-
O=C(Nc1ccc(Cl)c(Cl)c1)N[C@H]1CC[C@@H](CCn2cc(C3CC3)nn2)O[C@@H]1CO	-	-	-
CC(C)C#Cc1ccc2c(c1)O[C@H](CN(C)Cc1ccccn1)[C@@H](C)CN([C@H](C)CO)S2(=O)=O	-	-	-

Screening data (PubChem BioAssay)
